Measured values reported in ChEMBL document CHEMBL2331121, “Design, synthesis, and pharmacological characterization of N- and O-substituted 5,6,7,8-tetrahydro-4H-isoxazolo[4,5-d]azepin-3-ol analogues: novel 5-HT(2A)/5-HT(2C) receptor agonists with pro-cognitive properties” (J Med Chem, 2013).
Calls of active or inactive are those of the source. The calls are words filed in the database; no cut-off is given here.

Columns and labels:
Homo sapiens [1] = species: Homo sapiens; test: Selectivity ratio of EC50 for human 5HT2A receptor to EC50 for M1 muscarinic receptor (unknown origin) by FLIPR assay
Homo sapiens [2] = species: Homo sapiens; test: Selectivity ratio of EC50 for human 5HT2C receptor to EC50 for M1 muscarinic receptor (unknown origin) by FLIPR assay
[3] = target: T1, 5-hydroxytryptamine receptor 2A (Homo sapiens, UniProt P28223); test: Ratio of EC50 for human 5HT2A receptor by calcium fiux-based fluorescence assay to EC50 for 5HT2A by IP1 accumulation-based TR-FRET assay; type: functional
T1 sequence (P28223 whole entry): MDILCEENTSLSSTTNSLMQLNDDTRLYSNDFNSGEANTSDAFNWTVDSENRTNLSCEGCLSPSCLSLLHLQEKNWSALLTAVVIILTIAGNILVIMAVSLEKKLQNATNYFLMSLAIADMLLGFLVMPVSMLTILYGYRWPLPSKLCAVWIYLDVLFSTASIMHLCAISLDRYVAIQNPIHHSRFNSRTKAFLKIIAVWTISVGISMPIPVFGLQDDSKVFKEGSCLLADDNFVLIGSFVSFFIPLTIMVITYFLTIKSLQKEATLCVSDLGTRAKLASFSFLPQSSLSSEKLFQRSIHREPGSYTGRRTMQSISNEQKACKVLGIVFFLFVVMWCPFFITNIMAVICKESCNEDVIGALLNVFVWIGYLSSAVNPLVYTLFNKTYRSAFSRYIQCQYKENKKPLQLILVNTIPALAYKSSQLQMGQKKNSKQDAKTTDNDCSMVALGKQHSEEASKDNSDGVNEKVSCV

[4] = target: T1, 5-hydroxytryptamine receptor 2A; test: Agonist activity at human 5HT2A receptor expressed in HEK293 cells assessed as accumulation of IP1 incubated for 1 hr at 37 degC followed by 15 mins at RT by TR-FRET assay relative to 5HT; type: functional, cell-based
Method in brief: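 Polyclonal HEK293 lines stably expressing human 5-HT2A (variant 1) or 5-HT2C (INI isoform), detached and suspended at 1 × 10⁷ cells/mL in HBSS with 20 mM HEPES, 1 mM CaCl₂, 1 mM MgCl₂, pH 7.4. Ligands in buffer with 40 mM LiCl. Incubated 1 h at 37 °C, then 15 min RT. IP1 read by HTRF 665/615 ratio. Triplicate, at least four times.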

[5] = target: T1, 5-hydroxytryptamine receptor 2A; test: Agonist activity at human 5HT2A receptor expressed in HEK293 cells assessed as induction of intracellular calcium release by fluorescence assay relative to 5HT; type: functional, cell-based
Method in brief: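 Stable polyclonal 5-HT2A or 5-HT2C HEK293 cells seeded on poly-D-lysine plates (6 × 10⁴ cells/well). Next day loaded with Fluo-4/AM for 1 h at 37 °C in HBSS/20 mM HEPES/1 mM CaCl₂/1 mM MgCl₂/2.5 mM probenecid, pH 7.4. Fluorescence (485 ex/525 em) recorded before and up to 90 s after agonist. Response relative to 5-HT on the same plate. Duplicate, at least three times.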

Mus musculus [6] = test: Procognitive effect in C57BI/6J mouse assessed as time spent in familiar arm at 0.43 mg/kg, po administered 30 mins prior to acquisition trial measured after 24 hrs in presence of SB242084; type: functional
Method in brief: (§1)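 Male C57Bl/6J mice aged 8 weeks, two-trial place recognition Y-maze. 3 min acquisition with two arms open; 24 h ITI; 3 min retention with all three arms open. Drug given po 30 min before acquisition, vehicle 10% HP-βCD. SB242084 2.1 mg/kg co-administered where stated; doses as free base. Readouts are % distance, arm entries and time in each arm. Familiar arms pooled; one-way ANOVA.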

Mus musculus [7] = test: Procognitive effect in C57Bl/6J mouse assessed as distance traveled in the novel arm at 0.43 mg/kg, po administered 30 mins prior to acquisition trial measured after 24 hrs in presence of SB242084 (reference value: 37 +/-5.8%); type: functional; method in brief: as §1
Mus musculus [8] = test: Procognitive effect in C57Bl/6J mouse assessed as time spent in familiar arm at 0.43 mg/kg, po administered 30 mins prior to acquisition trial measured after 24 hrs by Y-maze test; type: functional; method in brief: as §1
Mus musculus [9] = test: Procognitive effect in C57Bl/6J mouse assessed as number of novel arm entries at 0.43 mg/kg, po administered 30 mins prior to acquisition trial measured after 24 hrs by Y-maze test; type: functional; method in brief: as §1
Mus musculus [10] = test: Procognitive effect in C57Bl/6J mouse assessed as distance traveled in the novel arm at 0.43 mg/kg, po administered 30 mins prior to acquisition trial measured after 24 hrs by Y-maze test (reference value: 37 +/- 5.8%); type: functional; method in brief: as §1
[11] = target: T2, 5-hydroxytryptamine receptor 2C (Rattus norvegicus) (UniProt P08909); test: Displacement of [125I]-N-(p-I-Bn)-THAZ from 5HT2C receptor in Sprague-Dawley rat midbrain membrane at 100 uM after 40 mins by autoradiography; type: tissue-based
T2 sequence (whole entry): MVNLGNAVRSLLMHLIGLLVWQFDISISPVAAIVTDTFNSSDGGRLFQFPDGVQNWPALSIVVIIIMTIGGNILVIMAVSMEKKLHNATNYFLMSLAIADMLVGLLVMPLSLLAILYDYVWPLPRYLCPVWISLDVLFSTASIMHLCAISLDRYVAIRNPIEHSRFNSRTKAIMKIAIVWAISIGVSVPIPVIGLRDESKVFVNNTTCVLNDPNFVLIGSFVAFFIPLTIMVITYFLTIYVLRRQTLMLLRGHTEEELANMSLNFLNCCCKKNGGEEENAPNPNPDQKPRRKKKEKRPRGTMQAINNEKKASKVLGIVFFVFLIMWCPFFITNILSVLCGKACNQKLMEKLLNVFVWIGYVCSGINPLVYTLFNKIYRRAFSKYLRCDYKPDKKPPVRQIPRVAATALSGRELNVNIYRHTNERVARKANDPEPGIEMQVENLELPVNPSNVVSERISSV

[12] = target: T2, 5-hydroxytryptamine receptor 2C (Rattus norvegicus); test: Displacement of [125I]-N-(p-I-Bn)-THAZ from 5HT2C receptor in Sprague-Dawley rat cortical membrane at 100 uM after 40 mins by autoradiography
[13] = target: T2, 5-hydroxytryptamine receptor 2C (Rattus norvegicus); test: Displacement of [125I]-N-(p-I-Bn)-THAZ from 5HT2C receptor in rat hippocampal membrane after 1 hr by scintillation counting analysis; type: cell membranes; conditions: Hippocampus
[14] = target: T1, 5-hydroxytryptamine receptor 2A; test: biochemical; type: cell-based, tsA201; conditions: read-out: Ki
[15] = target: T3, 5-hydroxytryptamine receptor 2C (Homo sapiens, UniProt P28335); test: Agonist activity at human 5HT2C receptor expressed in HEK293 cells assessed as accumulation of IP1 incubated for 1 hr at 37 degC followed by 15 mins at RT by TR-FRET assay; type: functional, cell-based
T3 sequence (P28335 whole entry): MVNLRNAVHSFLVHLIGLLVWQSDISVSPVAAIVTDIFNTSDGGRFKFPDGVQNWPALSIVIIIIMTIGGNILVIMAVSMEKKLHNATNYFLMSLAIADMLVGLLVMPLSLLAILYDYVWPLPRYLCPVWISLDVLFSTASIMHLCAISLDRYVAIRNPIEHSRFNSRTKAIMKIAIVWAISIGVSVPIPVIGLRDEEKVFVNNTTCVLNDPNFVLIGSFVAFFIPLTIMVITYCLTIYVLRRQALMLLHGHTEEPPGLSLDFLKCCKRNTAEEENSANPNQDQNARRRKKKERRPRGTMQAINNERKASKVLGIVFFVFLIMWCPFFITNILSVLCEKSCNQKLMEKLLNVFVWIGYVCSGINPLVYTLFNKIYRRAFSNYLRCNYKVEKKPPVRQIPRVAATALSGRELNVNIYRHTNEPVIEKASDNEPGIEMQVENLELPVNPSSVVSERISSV

[16] = target: T3, 5-hydroxytryptamine receptor 2C; test: Agonist activity at human 5HT2C receptor expressed in HEK293 cells assessed as induction of intracellular calcium release measured for 90 secs by fluorescence assay; type: functional, cell-based; conditions: read-out: EC50
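Wherever Ki is given: radioligand displacement of [3H]ketanserin on membranes of tsA201 cells expressing the receptor, incubated 1 hr, bound radioactivity read by scintillation counting.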

For O=c1c2c(on1Cc1ccccc1)CCNCC2, the Ratio EC50 (Homo sapiens [1]) was 20, the Ratio EC50 (Homo sapiens [2]) was 20 and the Ratio EC50 [3] was 2. It also gave an Emax [4] of 95%, an Emax [5] of 80% and an Activity (Mus musculus [6]) of 31.7%. For the same compound, the Activity (Mus musculus [7]) was 34.7%, the Activity (Mus musculus [8]) was 30.6% and the Activity (Mus musculus [9]) was 38.5%. For the same compound, the Activity (Mus musculus [10]) was 40.4%, the Activity [11] was “Active” and the Activity [12] was “Active”. For the same compound, the Activity [13] was “inactive”, the Ki [14] was 8.8 µM and the EC50 [15] was 1.7 µM. The EC50 [16] was 0.42 µM.
